How the values were obtained:
[1] = tested on: Lewis lung carcinoma cell line; assay: Cytotoxicity against mouse LLC cells harboring […] assessed as reduction in cell viability after 72 hrs by MTT assay; assay type: functional, cell-based
Method in brief: (§1)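 Cells exposed to compounds; viability read at 24, 48 and 72 h. Every experiment run in triplicate.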

[2] = molecular target: Kappa-type opioid receptor (Homo sapiens, UniProt P41145); assay: Displacement of [3H]U69593 from KOR (unknown origin) expressed in HEK cells by radioligand binding assay relative to control; assay type: cell-based; design: concentration or dose not given beside the values; conditions: concentration not given here
Chain of Kappa-type opioid receptor (P41145 whole entry): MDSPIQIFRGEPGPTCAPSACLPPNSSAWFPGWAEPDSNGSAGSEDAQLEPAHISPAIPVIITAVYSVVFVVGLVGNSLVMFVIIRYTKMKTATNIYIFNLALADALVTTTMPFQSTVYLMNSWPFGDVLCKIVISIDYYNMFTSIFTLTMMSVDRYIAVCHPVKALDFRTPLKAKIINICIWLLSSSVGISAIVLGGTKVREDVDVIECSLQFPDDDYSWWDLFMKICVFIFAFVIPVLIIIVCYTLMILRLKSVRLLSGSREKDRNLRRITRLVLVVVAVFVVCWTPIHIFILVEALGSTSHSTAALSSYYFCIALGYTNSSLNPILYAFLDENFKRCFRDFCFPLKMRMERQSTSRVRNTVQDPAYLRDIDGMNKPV

D(2) dopamine receptor [3] = molecular target: T1, D(2) dopamine receptor (Homo sapiens, UniProt P14416); assay: Displacement of [3H]N-methylspiperone from human dopamine D2 receptor expressed in stable fibroblast cells by radioligand binding assay relative to control; assay type: cell-based; design: concentration or dose not given beside the values; conditions: concentration not given here
T1 sequence (P14416 whole entry): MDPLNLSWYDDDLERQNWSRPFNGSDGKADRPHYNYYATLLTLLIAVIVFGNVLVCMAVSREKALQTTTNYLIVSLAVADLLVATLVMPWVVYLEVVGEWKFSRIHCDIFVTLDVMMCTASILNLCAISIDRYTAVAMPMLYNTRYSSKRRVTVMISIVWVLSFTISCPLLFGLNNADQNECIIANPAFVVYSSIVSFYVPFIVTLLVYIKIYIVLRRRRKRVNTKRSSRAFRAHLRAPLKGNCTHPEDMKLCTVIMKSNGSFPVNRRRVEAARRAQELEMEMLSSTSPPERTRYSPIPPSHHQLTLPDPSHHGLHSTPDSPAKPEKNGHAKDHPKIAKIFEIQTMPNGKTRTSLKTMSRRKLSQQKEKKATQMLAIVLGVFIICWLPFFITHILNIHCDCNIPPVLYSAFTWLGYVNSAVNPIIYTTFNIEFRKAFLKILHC

D(1B) dopamine receptor [4] = molecular target: T2, D(1B) dopamine receptor (Homo sapiens, UniProt P21918); assay: Displacement of [3H]SCH23390 from human dopamine D5 receptor expressed in HEK293T cells by radioligand binding assay; assay type: cell-based
T2 sequence (P21918 whole entry): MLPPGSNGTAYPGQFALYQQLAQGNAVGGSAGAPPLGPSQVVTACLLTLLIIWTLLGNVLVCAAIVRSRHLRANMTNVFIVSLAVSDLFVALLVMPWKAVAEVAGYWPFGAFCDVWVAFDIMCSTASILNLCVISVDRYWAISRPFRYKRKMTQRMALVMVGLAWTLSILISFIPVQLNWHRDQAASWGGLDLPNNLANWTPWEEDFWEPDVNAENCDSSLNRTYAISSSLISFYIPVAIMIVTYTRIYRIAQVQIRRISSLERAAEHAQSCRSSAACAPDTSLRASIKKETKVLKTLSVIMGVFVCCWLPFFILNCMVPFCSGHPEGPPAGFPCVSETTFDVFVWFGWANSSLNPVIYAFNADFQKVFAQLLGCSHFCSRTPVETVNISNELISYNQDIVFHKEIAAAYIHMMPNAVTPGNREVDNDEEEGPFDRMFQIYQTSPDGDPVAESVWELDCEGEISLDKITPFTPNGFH

[5] = molecular target: Delta-type opioid receptor (Homo sapiens, UniProt P41143); assay: Displacement of [3H]DADLE from human DOR expressed in HEK cells by radioligand binding assay; assay type: cell-based; conditions: read-out: Ki
Chain of Delta-type opioid receptor (P41143 whole entry): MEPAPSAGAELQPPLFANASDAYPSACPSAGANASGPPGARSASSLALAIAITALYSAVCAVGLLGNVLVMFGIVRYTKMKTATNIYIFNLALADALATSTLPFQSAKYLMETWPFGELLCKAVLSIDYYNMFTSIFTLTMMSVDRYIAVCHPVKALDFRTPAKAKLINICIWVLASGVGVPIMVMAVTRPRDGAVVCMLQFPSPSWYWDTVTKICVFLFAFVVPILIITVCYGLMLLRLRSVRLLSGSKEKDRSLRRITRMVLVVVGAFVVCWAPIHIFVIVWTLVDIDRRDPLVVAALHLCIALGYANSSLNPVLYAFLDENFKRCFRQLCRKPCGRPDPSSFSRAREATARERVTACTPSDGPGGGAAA

[6] = molecular target: T3, 5-hydroxytryptamine receptor 2C (Homo sapiens) (UniProt P28335); assay: Displacement of [3H]Mesulergine from human 5-HT2C receptor expressed in HEK293FlpIN cells by radioligand binding assay relative to control; assay type: cell-based; design: concentration or dose not given beside the values; conditions: concentration not given here
T3 sequence (whole entry): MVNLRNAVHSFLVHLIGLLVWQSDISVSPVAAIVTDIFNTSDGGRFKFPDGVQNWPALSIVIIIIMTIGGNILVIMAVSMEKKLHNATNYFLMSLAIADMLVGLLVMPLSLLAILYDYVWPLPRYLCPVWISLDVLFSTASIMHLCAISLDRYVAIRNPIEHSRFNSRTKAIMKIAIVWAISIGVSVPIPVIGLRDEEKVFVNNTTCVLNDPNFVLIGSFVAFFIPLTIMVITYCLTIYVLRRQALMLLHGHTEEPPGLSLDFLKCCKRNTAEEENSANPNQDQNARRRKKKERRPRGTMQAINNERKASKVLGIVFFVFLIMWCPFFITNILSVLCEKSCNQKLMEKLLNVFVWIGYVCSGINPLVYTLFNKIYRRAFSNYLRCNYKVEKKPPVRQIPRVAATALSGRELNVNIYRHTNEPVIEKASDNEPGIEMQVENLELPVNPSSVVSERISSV

[7] = molecular target: T4, Sodium-dependent noradrenaline transporter (Homo sapiens, UniProt P23975); assay: Displacement of [3H]Nisoxetine from human NET expressed in HEK cells by radioligand binding assay; assay type: cell-based
T4 sequence (P23975 whole entry): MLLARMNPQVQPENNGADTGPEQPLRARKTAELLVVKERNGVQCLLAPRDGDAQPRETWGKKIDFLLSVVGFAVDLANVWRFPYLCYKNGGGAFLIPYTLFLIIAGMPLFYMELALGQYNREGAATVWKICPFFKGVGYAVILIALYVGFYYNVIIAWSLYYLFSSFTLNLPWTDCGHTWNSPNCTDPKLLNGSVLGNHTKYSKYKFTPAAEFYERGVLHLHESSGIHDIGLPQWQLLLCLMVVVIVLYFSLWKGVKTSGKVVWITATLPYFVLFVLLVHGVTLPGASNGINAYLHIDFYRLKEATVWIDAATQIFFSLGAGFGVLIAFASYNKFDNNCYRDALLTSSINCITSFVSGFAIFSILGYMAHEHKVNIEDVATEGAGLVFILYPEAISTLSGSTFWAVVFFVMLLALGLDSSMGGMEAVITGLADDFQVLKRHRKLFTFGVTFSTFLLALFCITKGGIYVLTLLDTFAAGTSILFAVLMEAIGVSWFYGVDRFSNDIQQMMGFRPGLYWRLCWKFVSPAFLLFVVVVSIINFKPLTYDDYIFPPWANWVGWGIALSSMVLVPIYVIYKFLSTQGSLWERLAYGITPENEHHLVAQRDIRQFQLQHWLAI

MDA-MB-231 [8] = assay: Cytotoxicity against human MDA-MB-231 cells assessed as reduction in cell viability after 24 hrs by MTT assay; assay type: functional, cell-based; conditions: MDA-MB-231, 24 h; method in brief: as §1
[9] = molecular target: T5, 5-hydroxytryptamine receptor 2B (Homo sapiens, UniProt P41595); assay: Displacement of [3H]LSD from human 5-HT2B receptor expressed in HEK cells by radioligand binding assay; assay type: cell-based; conditions: read-out: Ki
T5 sequence (P41595 whole entry): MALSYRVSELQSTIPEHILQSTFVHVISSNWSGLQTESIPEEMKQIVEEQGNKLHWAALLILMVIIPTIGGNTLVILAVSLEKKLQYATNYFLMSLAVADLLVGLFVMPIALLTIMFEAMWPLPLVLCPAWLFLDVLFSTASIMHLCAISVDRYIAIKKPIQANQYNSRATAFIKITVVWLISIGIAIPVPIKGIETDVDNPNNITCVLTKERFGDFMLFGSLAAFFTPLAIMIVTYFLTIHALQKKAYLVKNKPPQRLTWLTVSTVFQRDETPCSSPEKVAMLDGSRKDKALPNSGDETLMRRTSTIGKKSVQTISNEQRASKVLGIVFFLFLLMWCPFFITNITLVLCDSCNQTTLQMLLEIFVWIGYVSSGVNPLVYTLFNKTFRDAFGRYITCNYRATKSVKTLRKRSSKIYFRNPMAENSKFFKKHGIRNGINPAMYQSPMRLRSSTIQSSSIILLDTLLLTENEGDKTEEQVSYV

[10] = molecular target: 5-hydroxytryptamine receptor 1D (Homo sapiens, UniProt P28221); assay: Displacement of [3H]5-CT from human 5-HT1D receptor expressed in HEK293T cells by radioligand binding assay relative to control; assay type: cell-based; design: concentration or dose not given beside the values; conditions: concentration not given here
Chain of 5-hydroxytryptamine receptor 1D (P28221 whole entry): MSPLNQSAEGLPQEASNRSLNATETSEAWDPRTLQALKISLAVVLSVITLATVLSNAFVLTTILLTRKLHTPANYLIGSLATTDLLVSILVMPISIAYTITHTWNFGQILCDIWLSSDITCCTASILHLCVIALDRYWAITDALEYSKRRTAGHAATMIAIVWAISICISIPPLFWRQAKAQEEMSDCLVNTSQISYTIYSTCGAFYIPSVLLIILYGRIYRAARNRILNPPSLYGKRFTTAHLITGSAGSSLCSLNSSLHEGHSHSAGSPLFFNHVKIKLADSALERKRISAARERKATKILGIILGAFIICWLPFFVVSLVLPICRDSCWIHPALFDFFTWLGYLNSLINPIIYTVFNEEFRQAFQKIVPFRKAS

Mu-type opioid receptor [11] = molecular target: T6, Mu-type opioid receptor (Homo sapiens, UniProt P35372); assay: Displacement of [3H]DAMGO from human MOR expressed in HEK cells by radioligand binding assay; assay type: cell-based
T6 sequence (P35372 whole entry): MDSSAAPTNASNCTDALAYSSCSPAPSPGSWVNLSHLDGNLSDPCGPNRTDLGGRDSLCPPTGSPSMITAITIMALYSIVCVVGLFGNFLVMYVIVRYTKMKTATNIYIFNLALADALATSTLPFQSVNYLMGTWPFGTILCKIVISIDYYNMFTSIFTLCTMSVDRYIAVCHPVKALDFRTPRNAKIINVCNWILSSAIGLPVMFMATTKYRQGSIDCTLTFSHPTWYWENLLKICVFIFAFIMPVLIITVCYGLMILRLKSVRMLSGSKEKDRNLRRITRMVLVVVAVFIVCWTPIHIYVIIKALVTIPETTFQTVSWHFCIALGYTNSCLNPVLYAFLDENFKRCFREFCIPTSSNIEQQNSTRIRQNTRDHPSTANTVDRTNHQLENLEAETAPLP

[12] = molecular target: T7, 5-hydroxytryptamine receptor 7 (Homo sapiens, UniProt P34969); assay: Displacement of [3H]LSD from human 5-HT7A receptor expressed in HEK cells by radioligand binding assay; assay type: cell-based
T7 sequence (P34969 whole entry): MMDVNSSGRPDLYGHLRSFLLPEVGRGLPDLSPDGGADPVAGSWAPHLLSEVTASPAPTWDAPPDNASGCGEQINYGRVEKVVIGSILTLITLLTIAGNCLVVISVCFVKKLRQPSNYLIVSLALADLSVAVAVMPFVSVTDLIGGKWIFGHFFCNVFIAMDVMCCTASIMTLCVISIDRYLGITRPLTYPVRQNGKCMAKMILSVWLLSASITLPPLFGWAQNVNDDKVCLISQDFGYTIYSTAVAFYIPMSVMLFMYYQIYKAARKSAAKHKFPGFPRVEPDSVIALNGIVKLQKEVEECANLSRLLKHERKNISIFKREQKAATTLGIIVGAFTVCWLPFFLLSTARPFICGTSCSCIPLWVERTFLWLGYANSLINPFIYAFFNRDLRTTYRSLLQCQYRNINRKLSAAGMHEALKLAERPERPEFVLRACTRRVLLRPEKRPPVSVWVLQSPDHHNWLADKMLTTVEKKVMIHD

[13] = molecular target: 5-hydroxytryptamine receptor 6 (Homo sapiens, UniProt P50406); assay: Displacement of [3H]LSD from human 5-HT6 receptor expressed in HEK cells by radioligand binding assay relative to control; assay type: cell-based; design: concentration or dose not given beside the values; conditions: concentration not given here
Chain of 5-hydroxytryptamine receptor 6 (P50406 whole entry): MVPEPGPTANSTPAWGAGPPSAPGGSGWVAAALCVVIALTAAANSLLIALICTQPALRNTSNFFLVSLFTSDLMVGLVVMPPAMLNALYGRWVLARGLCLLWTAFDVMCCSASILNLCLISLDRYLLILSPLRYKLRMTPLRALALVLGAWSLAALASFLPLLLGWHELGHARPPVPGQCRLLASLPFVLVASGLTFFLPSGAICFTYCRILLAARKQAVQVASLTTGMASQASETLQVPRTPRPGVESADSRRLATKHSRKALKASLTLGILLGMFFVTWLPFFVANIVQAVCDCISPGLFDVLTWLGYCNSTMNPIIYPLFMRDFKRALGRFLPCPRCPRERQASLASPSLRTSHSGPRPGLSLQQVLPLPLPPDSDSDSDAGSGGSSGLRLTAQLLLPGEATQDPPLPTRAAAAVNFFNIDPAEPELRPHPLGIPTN

D(3) dopamine receptor [14] = molecular target: T8, D(3) dopamine receptor (Homo sapiens, UniProt P35462); assay: Displacement of [3H]N-methylspiperone from human dopamine D3 receptor expressed in HEK293T cells by radioligand binding assay relative to control; assay type: cell-based; design: concentration or dose not given beside the values; conditions: concentration not given here
T8 sequence (P35462 whole entry): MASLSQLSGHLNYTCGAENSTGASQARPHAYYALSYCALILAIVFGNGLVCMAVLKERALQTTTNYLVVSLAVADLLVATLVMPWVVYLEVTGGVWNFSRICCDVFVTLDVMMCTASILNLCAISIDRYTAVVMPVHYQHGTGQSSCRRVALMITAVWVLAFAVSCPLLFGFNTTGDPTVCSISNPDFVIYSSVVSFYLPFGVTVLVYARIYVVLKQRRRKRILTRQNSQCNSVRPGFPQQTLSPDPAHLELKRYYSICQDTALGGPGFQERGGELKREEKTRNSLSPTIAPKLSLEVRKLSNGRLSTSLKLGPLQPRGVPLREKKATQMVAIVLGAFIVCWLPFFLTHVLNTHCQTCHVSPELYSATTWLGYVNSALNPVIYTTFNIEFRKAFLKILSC

[15] = molecular target: T9, 5-hydroxytryptamine receptor 2C (Homo sapiens, UniProt P28335); assay: Displacement of [3H]Mesulergine from human 5-HT2C receptor expressed in HEK293FlpIN cells by radioligand binding assay; assay type: cell-based
T9 sequence (P28335 whole entry): T3 sequence (whole entry)

D(2) dopamine receptor [16] = molecular target: T1, D(2) dopamine receptor; assay: Displacement of [3H]N-methylspiperone from human dopamine D2 receptor expressed in stable fibroblast cells by radioligand binding assay; assay type: cell-based
D(4) dopamine receptor = molecular target: T10, D(4) dopamine receptor (Homo sapiens, UniProt P21917); assay: Displacement of [3H]N-methylspiperone from human dopamine D4 receptor by radioligand binding assay
T10 sequence (P21917 whole entry): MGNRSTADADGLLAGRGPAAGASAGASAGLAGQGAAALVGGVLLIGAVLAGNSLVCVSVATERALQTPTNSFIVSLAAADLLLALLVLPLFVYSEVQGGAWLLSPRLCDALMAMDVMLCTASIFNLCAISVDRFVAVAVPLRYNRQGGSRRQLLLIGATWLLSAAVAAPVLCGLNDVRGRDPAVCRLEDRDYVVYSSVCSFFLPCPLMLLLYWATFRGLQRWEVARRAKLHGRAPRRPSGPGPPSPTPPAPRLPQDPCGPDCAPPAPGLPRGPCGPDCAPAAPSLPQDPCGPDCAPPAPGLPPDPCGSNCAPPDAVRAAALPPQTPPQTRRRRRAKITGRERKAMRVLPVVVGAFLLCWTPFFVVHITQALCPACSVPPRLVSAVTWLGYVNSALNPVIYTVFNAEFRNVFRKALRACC

[17] = molecular target: T4, Sodium-dependent noradrenaline transporter; assay: Displacement of [3H]Nisoxetine from human NET expressed in HEK cells by radioligand binding assay relative to control; assay type: cell-based
D(3) dopamine receptor [18] = molecular target: T8, D(3) dopamine receptor; assay: Displacement of [3H]N-methylspiperone from human dopamine D3 receptor expressed in HEK293T cells by radioligand binding assay; assay type: cell-based
MDA-MB-231 [19] = assay: Cytotoxicity against human MDA-MB-231 cells assessed as reduction in cell viability after 48 hrs by MTT assay; assay type: functional, cell-based; conditions: MDA-MB-231, 48 h; method in brief: as §1
Histamine H2 receptor = Histamine H2 receptor (Homo sapiens, UniProt P25021); assay: Displacement of [3H]Cimetidine from human H2 receptor expressed in HEK cells by radioligand binding assay relative to control; assay type: cell-based; design: concentration or dose not given beside the values; conditions: concentration not given here
D(1B) dopamine receptor [20] = molecular target: T2, D(1B) dopamine receptor; assay: Displacement of [3H]SCH23390 from human dopamine D5 receptor expressed in HEK293T cells by radioligand binding assay relative to control; assay type: cell-based; design: concentration or dose not given beside the values; conditions: concentration not given here
Mu-type opioid receptor [21] = molecular target: T6, Mu-type opioid receptor; assay: Displacement of [3H]DAMGO from human MOR expressed in HEK cells by radioligand binding assay relative to control; assay type: cell-based; design: concentration or dose not given beside the values; conditions: concentration not given here
[22] = molecular target: T11, D(4) dopamine receptor (Homo sapiens) (UniProt P21917); assay: Displacement of [3H]N-methylspiperone from human dopamine D4 receptor by radioligand binding assay relative to control; design: concentration or dose not given beside the values; conditions: concentration not given here
T11 sequence (whole entry): T10 sequence (P21917 whole entry)

[23] = molecular target: Sodium-dependent serotonin transporter (Homo sapiens, UniProt P31645); assay: Displacement of [3H]Citalopram from human SERT expressed in HEK cells by radioligand binding assay relative to control; assay type: cell-based
[24] = molecular target: T7, 5-hydroxytryptamine receptor 7; assay: Displacement of [3H]LSD from human 5-HT7A receptor expressed in HEK cells by radioligand binding assay relative to control; assay type: cell-based
[25] = molecular target: T5, 5-hydroxytryptamine receptor 2B; assay: Displacement of [3H]LSD from human 5-HT2B receptor expressed in HEK cells by radioligand binding assay relative to control; assay type: cell-based; design: concentration or dose not given beside the values; conditions: concentration not given here
NIH3T3 = assay: Cytotoxicity against mouse NIH/3T3 cells assessed as reduction in cell viability after 24 hrs by MTT assay; assay type: cell-based; conditions: NIH3T3, 24 h; method in brief: as §1

Compound: OC1(c2ccc(Cl)c(C(F)(F)F)c2)CCN(CCCC(c2ccccc2)c2ccccc2)CC1
- IC50 [1]: 9200 nM
- inhibition [2]: 98%
- inhibition (D(2) dopamine receptor [3]): 100%
- Ki (D(1B) dopamine receptor [4]): 121 nM
- Ki [5]: 1530 nM
- inhibition [6]: 82.9%
- Ki [7]: 518 nM
- IC50 (MDA-MB-231 [8]): 9300 nM
- Ki [9]: 374 nM
- inhibition [10]: 83.3%
- Ki (Mu-type opioid receptor [11]): 70 nM
- Ki [12]: 326 nM
- inhibition [13]: 72.8%
- inhibition (D(3) dopamine receptor [14]): 97.4%
- Ki [15]: 2130 nM
- Ki (D(2) dopamine receptor [16]): 38 nM
- Ki (D(4) dopamine receptor): 58 nM
- inhibition (INH) [17]: 90.6%
- Ki (D(3) dopamine receptor [18]): 62 nM
- IC50 (MDA-MB-231 [19]): 8700 nM
- inhibition (Histamine H2 receptor): 89.5%
- inhibition (D(1B) dopamine receptor [20]): 89.4%
- inhibition (Mu-type opioid receptor [21]): 90.3%
- inhibition [22]: 98.9%
- inhibition (INH) [23]: 83.7%
- inhibition (INH) [24]: 82.1%
- inhibition [25]: 92.5%
- IC50 (NIH3T3): 12200 nM

Reference: ChEMBL document CHEMBL4257579, “Analogs of penfluridol as chemotherapeutic agents with reduced central nervous system activity” (Bioorg Med Chem Lett, 2018)
